According to the M2OR odorant receptor database:

Tests used:
UniProt Q8VFP5 = target: T1, UniProt Q8VFP5; conditions: stereoisomer not certain
T1 sequence (whole entry): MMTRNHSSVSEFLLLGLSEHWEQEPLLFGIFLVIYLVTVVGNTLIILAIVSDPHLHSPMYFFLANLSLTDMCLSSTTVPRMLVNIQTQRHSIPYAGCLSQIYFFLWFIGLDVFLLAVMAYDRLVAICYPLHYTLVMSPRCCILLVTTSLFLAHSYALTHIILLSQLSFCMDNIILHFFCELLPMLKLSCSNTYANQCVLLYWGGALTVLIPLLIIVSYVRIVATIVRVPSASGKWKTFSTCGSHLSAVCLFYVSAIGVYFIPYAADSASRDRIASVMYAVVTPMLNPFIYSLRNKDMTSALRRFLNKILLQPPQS
How it was run: (§1)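 Transient luciferase assays in mammalian cell lines were common, though methods varied by source. The values come from published papers and their supplementary material, with extra details from the original authors when needed. Responsive refers to a measured signal the original authors judged statistically different from baseline, and non-responsive (inactive) to the remainder.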

UniProt Q8VG01 = target: T2, UniProt Q8VG01; conditions: stereoisomer not certain
T2 sequence (whole entry): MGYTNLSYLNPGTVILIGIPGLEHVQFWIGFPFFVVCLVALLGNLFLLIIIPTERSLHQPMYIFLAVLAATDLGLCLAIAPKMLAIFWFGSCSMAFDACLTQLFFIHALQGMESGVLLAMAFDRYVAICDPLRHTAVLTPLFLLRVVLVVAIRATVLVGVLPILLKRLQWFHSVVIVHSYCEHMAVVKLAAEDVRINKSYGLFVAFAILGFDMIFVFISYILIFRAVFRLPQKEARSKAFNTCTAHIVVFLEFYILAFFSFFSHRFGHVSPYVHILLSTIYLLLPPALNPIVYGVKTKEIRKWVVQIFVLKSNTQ
How it was run: as §1
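Also: active if original authors judged signal statistically different from baseline.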

Structure (SMILES) | odorant receptor agonist call (UniProt Q8VFP5) | odorant receptor agonist call (UniProt Q8VG01)
CCCCCCCCCCCO | inactive | inactive
CCOC(=O)CC(C)C | inactive | inactive
CCSSCC | inactive | inactive
OCC=Cc1ccccc1 | inactive | inactive
CCCCCOC(=O)CC | inactive | inactive
CCc1ncc(C)nc1CC | inactive | inactive
CCC(C)c1nccnc1OC (stereo not drawn) | inactive | inactive
Cc1ccc(C(C)C)cc1 | inactive | inactive
c1ccc2ncccc2c1 | inactive | inactive
CCc1ccc(O)cc1 | inactive | inactive
CCCCCC=CCCC=O | inactive | inactive
O=C(O)C1CCC1 | inactive | inactive
CCc1occc(=O)c1O | inactive | inactive
C=CC(=C)CCC=C(C)C | inactive | inactive
CCc1nccnc1CC | inactive | inactive
O=C(OCc1ccccc1)c1ccccc1O | inactive | inactive
CSSSC | inactive | inactive
COc1nccnc1C(C)C | inactive | inactive
Cc1occc1SSc1ccoc1C | inactive | inactive
CSSCc1ccco1 | inactive | inactive
CCSCC | inactive | inactive
CCCCCCCCCCOC(C)=O | inactive | inactive
C=CC(=O)CCCCC | inactive | inactive
CCCCCC(C)O (stereo not drawn) | inactive | inactive
CC(=O)OCc1ccc2c(c1)OCO2 | inactive | inactive
C=C(CC)CCCC(C)(C)O | inactive | inactive
C=C1C2CCC(C2)C1(C)C (stereo not drawn) | inactive | inactive
CCCC=O | inactive | inactive
C=C(C)C1CCC2(C)OC2C1 (stereo not drawn) | inactive | inactive
